Tests used:
Format in all cases: functional
CCRF-CEM [1] = assay: Antiproliferative activity against human CCRF-CEM cells assessed as cell viability at 25 uM after 72 hrs by MTT assay; conditions: read-out: Activity
Summary of the method: (§1)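 MTT viability assay in CCRF-CEM and MCF-7 cells after 72 h exposure at 25, 50, 100 and 200 µM. Results are relative to control cells without inhibitor in 0.5% DMSO. Done in triplicate; values are means ± SD of three independent experiments.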

CCRF-CEM [2] = assay: Antiproliferative activity against human CCRF-CEM cells assessed as cell viability at 50 uM after 72 hrs by MTT assay; conditions: read-out: Activity; summary of the method: as §1
CCRF-CEM [3] = assay: Antiproliferative activity against human CCRF-CEM cells assessed as cell viability at 100 uM after 72 hrs by MTT assay; conditions: read-out: Activity; summary of the method: as §1
CCRF-CEM [4] = assay: Antiproliferative activity against human CCRF-CEM cells assessed as cell viability at 200 uM after 72 hrs by MTT assay; conditions: read-out: Activity; summary of the method: as §1
MCF7 [5] = assay: Antiproliferative activity against human MCF7 cells assessed as cell viability at 25 uM after 72 hrs by MTT assay; conditions: MCF7, 72 h, read-out: Activity; summary of the method: as §1
MCF7 [6] = assay: Antiproliferative activity against human MCF7 cells assessed as cell viability at 50 uM after 72 hrs by MTT assay; conditions: MCF7, 72 h, read-out: Activity; summary of the method: as §1
MCF7 [7] = assay: Antiproliferative activity against human MCF7 cells assessed as cell viability at 100 uM after 72 hrs by MTT assay; conditions: MCF7, 72 h, read-out: Activity; summary of the method: as §1
MCF7 [8] = assay: Antiproliferative activity against human MCF7 cells assessed as cell viability at 200 uM after 72 hrs by MTT assay; conditions: MCF7, 72 h, read-out: Activity; summary of the method: as §1
Candida albicans [9] = assay: Growth inhibition of Candida albicans ATCC 90028 at 16 ug/ml incubated for 18 hrs at 35 degC by broth microdilution method relative to control; conditions: ATCC 90028, 18 h, read-out: GI
Candida albicans [10] = assay: Growth inhibition of Candida albicans ATCC 90028 at 16 ug/ml incubated for 48 hrs at 35 degC by broth microdilution method relative to control; conditions: ATCC 90028, 48 h, read-out: GI
Candida albicans [11] = assay: Growth inhibition of Candida albicans ATCC 90028 at 8 ug/ml incubated for 18 hrs at 35 degC by broth microdilution method relative to control; conditions: ATCC 90028, 18 h, read-out: GI
Candida albicans [12] = assay: Growth inhibition of Candida albicans ATCC 90028 at 8 ug/ml incubated for 48 hrs at 35 degC by broth microdilution method relative to control; conditions: ATCC 90028, 48 h, read-out: GI
Candida albicans [13] = assay: Growth inhibition of Candida albicans ATCC 90028 at 4 ug/ml incubated for 18 hrs at 35 degC by broth microdilution method relative to control; conditions: ATCC 90028, 18 h, read-out: GI
Candida albicans [14] = assay: Growth inhibition of Candida albicans ATCC 90028 at 8 ug/ml incubated for 4 hrs at 35 degC by broth microdilution method relative to control; conditions: ATCC 90028, 4 h, read-out: GI
Candida albicans [15] = assay: Growth inhibition of Candida albicans ATCC 90028 at 2 ug/ml incubated for 18 hrs at 35 degC by broth microdilution method relative to control; conditions: ATCC 90028, 18 h, read-out: GI
Candida albicans [16] = assay: Growth inhibition of Candida albicans ATCC 90028 at 2 ug/ml incubated for 4 hrs at 35 degC by broth microdilution method relative to control; conditions: ATCC 90028, 4 h, read-out: GI
Candida albicans [17] = assay: Growth inhibition of Candida albicans ATCC 90028 at 1 ug/ml incubated for 18 hrs at 35 degC by broth microdilution method relative to control; conditions: ATCC 90028, 18 h, read-out: GI
Candida albicans [18] = assay: Growth inhibition of Candida albicans ATCC 90028 at 1 ug/ml incubated for 4 hrs at 35 degC by broth microdilution method relative to control; conditions: ATCC 90028, 4 h, read-out: GI
Candida albicans [19] = assay: Growth inhibition of Candida albicans ATCC 90028 at 0.5 ug/ml incubated for 18 hrs at 35 degC by broth microdilution method relative to control; conditions: ATCC 90028, 18 h, read-out: GI
Candida albicans [20] = assay: Growth inhibition of Candida albicans ATCC 90028 at 0.5 ug/ml incubated for 4 hrs at 35 degC by broth microdilution method relative to control; conditions: ATCC 90028, 4 h, read-out: GI
Candida albicans [21] = assay: Growth inhibition of Candida albicans ATCC 90028 at 0.25 ug/ml incubated for 18 hrs at 35 degC by broth microdilution method relative to control; conditions: ATCC 90028, 18 h, read-out: GI
Candida albicans [22] = assay: Growth inhibition of Candida albicans ATCC 90028 at 0.25 ug/ml incubated for 4 hrs at 35 degC by broth microdilution method relative to control; conditions: ATCC 90028, 4 h, read-out: GI
Candida albicans [23] = assay: Growth inhibition of Candida albicans ATCC 90028 at 0.125 ug/ml incubated for 18 hrs at 35 degC by broth microdilution method relative to control; conditions: ATCC 90028, 18 h, read-out: GI
Candida albicans [24] = assay: Growth inhibition of Candida albicans ATCC 90028 at 0.125 ug/ml incubated for 4 hrs at 35 degC by broth microdilution method relative to control; conditions: ATCC 90028, 4 h, read-out: GI
Candida albicans [25] = assay: Growth inhibition of Candida albicans ATCC 90028 at 0.0625 ug/ml incubated for 18 hrs at 35 degC by broth microdilution method relative to control; conditions: ATCC 90028, 18 h, read-out: GI
Candida albicans [26] = assay: Growth inhibition of Candida albicans ATCC 90028 at 0.0625 ug/ml incubated for 4 hrs at 35 degC by broth microdilution method relative to control; conditions: ATCC 90028, 4 h, read-out: GI
Candida albicans [27] = assay: Growth inhibition of Candida albicans ATCC 90028 at 0.0313 ug/ml incubated for 18 hrs at 35 degC by broth microdilution method relative to control; conditions: ATCC 90028, 18 h, read-out: GI
Candida albicans [28] = assay: Growth inhibition of Candida albicans ATCC 90028 at 0.0313 ug/ml incubated for 4 hrs at 35 degC by broth microdilution method relative to control; conditions: ATCC 90028, 4 h, read-out: GI
Candida albicans [29] = assay: Fungicidal activity against Candida albicans ATCC 90028 assessed as log reduction in cell viability at 16 ug/ml after 48 hrs at 35 degC
Summary of the method: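 MFC assay on C. albicans ATCC 90028 following M27-A3, at the molar equivalent of 16 µg/mL. CFU of treated cells were compared with CFU of the untreated inoculum. Activity is given as lg R = lg CFU/mL control − lg CFU/mL treated, and lg R ≥3 was defined as fungicidal. Values are means of two independent experiments.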

| SMILES | viability at 25 µM (CCRF-CEM [1]) [%] | viability at 50 µM (CCRF-CEM [2]) [%] | viability at 100 µM (CCRF-CEM [3]) [%] | viability at 200 µM (CCRF-CEM [4]) [%] | viability at 25 µM (MCF7 [5]) [%] | viability at 50 µM (MCF7 [6]) [%] | viability at 100 µM (MCF7 [7]) [%] | viability at 200 µM (MCF7 [8]) [%] | inhibition of growth at 16 µg/mL (Candida albicans [9]) [%] | inhibition of growth at 16 µg/mL (Candida albicans [10]) [%] | inhibition of growth at 8 µg/mL (Candida albicans [11]) [%] | inhibition of growth at 8 µg/mL (Candida albicans [12]) [%] | inhibition of growth at 4 µg/mL (Candida albicans [13]) [%] | inhibition of growth at 2 µg/mL (Candida albicans [15]) [%] | inhibition of growth at 2 µg/mL (Candida albicans [16]) [%] | inhibition of growth at 1 µg/mL (Candida albicans [17]) [%] | inhibition of growth at 1 µg/mL (Candida albicans [18]) [%] | inhibition of growth at 0.5 µg/mL (Candida albicans [19]) [%] | inhibition of growth at 0.5 µg/mL (Candida albicans [20]) [%] | inhibition of growth at 0.25 µg/mL (Candida albicans [21]) [%] | further results |
| --- | --- | --- | --- | --- | --- | --- | --- | --- | --- | --- | --- | --- | --- | --- | --- | --- | --- | --- | --- | --- | --- |
| COC(C(=O)OC(C)Cn1cnc2c1c(=O)n(C)c(=O)n2C)c1ccc(C(C)(C)C)cc1 (stereo not given) | 75.8 | 55.3 | 28.6 | 0 | 82.2 | 79.5 | 63.5 | 35 | 99.8 | 99.2 | 100 | 99.7 | 99.9 | 99.9 | 99.2 | 99.8 | 99.4 | 99.7 | 98.9 | 100 | inhibition of growth at 8 µg/mL (Candida albicans [14]): 99.5%; inhibition of growth at 0.25 µg/mL (Candida albicans [22]): 99.3%; inhibition of growth at 0.125 µg/mL (Candida albicans [23]): 100%; inhibition of growth at 0.125 µg/mL (Candida albicans [24]): 99.2%; inhibition of growth at 0.0625 µg/mL (Candida albicans [25]): 99.9%; inhibition of growth at 0.0625 µg/mL (Candida albicans [26]): 99%; inhibition of growth at 0.0313 µg/mL (Candida albicans [27]): 99.8%; inhibition of growth at 0.0313 µg/mL (Candida albicans [28]): 99.4%; log(activity) (Candida albicans [29]): 0.2 |
| Cc1ccc(C(=O)CC(=O)OC(C)Cn2cnc3c2c(=O)n(C)c(=O)n3C)cc1 (stereo not given) | 89.5 | 74.2 | 67.3 | 31.6 | 89 | 82.2 | 86.6 | 82.7 | 100 | 99.1 | 100 | 99.3 | 100 | 100 | 99.2 | 100 | 99.2 | 99.8 | 99.2 | 100 | inhibition of growth at 0.25 µg/mL (Candida albicans [22]): 99.2%; inhibition of growth at 0.125 µg/mL (Candida albicans [23]): 100%; inhibition of growth at 0.0625 µg/mL (Candida albicans [25]): 99.8%; inhibition of growth at 0.0625 µg/mL (Candida albicans [26]): 99.3%; inhibition of growth at 0.0313 µg/mL (Candida albicans [27]): 100%; inhibition of growth at 0.0313 µg/mL (Candida albicans [28]): 99.8%; log(activity) (Candida albicans [29]): 0.5 |
| CC(Cn1cnc2c1c(=O)n(C)c(=O)n2C)OC(=O)Sc1ccccc1 (stereo not given) | 53.9 | 37.1 | 14.5 | 0.5 | 86.8 | 81.9 | 69.9 | 43.1 | 99.8 | 99.5 | 100 | 99.2 | 99.8 | 100 | 99.3 | 99.9 | 99.5 | 99.9 | 99.4 | 100 | inhibition of growth at 8 µg/mL (Candida albicans [14]): 99.5%; inhibition of growth at 0.25 µg/mL (Candida albicans [22]): 99.5%; inhibition of growth at 0.125 µg/mL (Candida albicans [23]): 99.5%; inhibition of growth at 0.125 µg/mL (Candida albicans [24]): 99.1%; inhibition of growth at 0.0625 µg/mL (Candida albicans [25]): 99.7%; inhibition of growth at 0.0625 µg/mL (Candida albicans [26]): 99.1%; inhibition of growth at 0.0313 µg/mL (Candida albicans [27]): 99.8%; inhibition of growth at 0.0313 µg/mL (Candida albicans [28]): 99.3%; log(activity) (Candida albicans [29]): 0.1 |

From ChEMBL document CHEMBL4229342, “Synthesis of novel proxyphylline derivatives with dual Anti-Candida albicans and anticancer activity” (Eur J Med Chem, 2018)
